The record followed here is ChEMBL document CHEMBL6134795, “Mannich reaction mediated derivatization of chromones and their biological evaluations as putative multipotent ligands for the treatment of Alzheimer's disease” (RSC Med Chem, 2024).

As usually defined, the inhibition is the change of the read-out against control, counted positive when it falls. In general, IC50 refers to the point on the concentration scale where inhibition reaches its midpoint.

Series [1] concerns the target T1, Acetylcholinesterase (Homo sapiens, UniProt P22303). Description: Mixed type inhibition of AChE (unknown origin) by Lineweaver-Burk plot analysis. A digest of the protocol: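 Ellman-based AChE kinetics run at several substrate concentrations and several final inhibitor concentrations. Mode of inhibition assigned from double-reciprocal Lineweaver–Burk plots.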

In series [2] the test system is SH-SY5Y. The experiment in a line: Cytotoxicity against human SH-SY5Y cells assessed as cell viability at 5 uM by MTT assay relative to control. It is filed as functional. The following applies: read-out: Activity. A digest of the protocol:
(§1)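 SH-SY5Y cells (DMEM/F-12 with 10% FBS, 1% horse serum, 1% penicillin) preincubated 24 h with compound at 1, 5 or 25 μM; MTT converted to formazan, solubilised in DMSO, absorbance read at 595 nm; viability expressed as percentage of untreated control.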
Background: Tetrazolium dyes change colour on reduction, which living cells bring about.

In series [3] the target is Cholinesterase (Homo sapiens, UniProt P06276). Description: Inhibition of recombinant BuChE (unknown origin) using BTCI as substrate at 20 uM preincubated for 30 mins followed by substrate addition by TECAN multiplate reader analysis relative to control. In a few lines: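 Ellman method as for AChE, using butyrylcholinesterase with BTCI as substrate. Enzyme and compound preincubated 30 min at 37 °C in a CO2 incubator, then DTNB and BTCI added; absorbance read at 417 nm. Screening at 20 μM as % inhibition; IC50 for compounds exceeding 50% inhibition at 20 μM. Triplicate.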
Sequence of Cholinesterase (P06276 whole entry): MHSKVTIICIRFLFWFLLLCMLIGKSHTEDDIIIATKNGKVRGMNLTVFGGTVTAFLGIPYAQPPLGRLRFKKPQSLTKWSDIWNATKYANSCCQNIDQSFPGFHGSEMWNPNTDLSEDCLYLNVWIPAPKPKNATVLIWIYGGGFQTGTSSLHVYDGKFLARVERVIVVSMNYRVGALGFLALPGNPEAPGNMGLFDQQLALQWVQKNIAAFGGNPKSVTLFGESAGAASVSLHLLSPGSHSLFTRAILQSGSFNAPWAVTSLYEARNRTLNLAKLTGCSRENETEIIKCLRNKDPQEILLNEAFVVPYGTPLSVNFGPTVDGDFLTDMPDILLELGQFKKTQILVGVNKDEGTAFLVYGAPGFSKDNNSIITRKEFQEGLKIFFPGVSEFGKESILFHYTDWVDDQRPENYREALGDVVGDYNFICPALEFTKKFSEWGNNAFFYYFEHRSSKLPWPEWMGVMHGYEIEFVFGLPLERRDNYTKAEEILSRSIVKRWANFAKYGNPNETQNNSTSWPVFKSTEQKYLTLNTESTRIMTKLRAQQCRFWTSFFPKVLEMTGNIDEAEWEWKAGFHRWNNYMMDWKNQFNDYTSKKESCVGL

Series [4] deals with T2, Amine oxidase [flavin-containing] B (Homo sapiens, UniProt P27338).
T2 sequence (P27338 whole entry): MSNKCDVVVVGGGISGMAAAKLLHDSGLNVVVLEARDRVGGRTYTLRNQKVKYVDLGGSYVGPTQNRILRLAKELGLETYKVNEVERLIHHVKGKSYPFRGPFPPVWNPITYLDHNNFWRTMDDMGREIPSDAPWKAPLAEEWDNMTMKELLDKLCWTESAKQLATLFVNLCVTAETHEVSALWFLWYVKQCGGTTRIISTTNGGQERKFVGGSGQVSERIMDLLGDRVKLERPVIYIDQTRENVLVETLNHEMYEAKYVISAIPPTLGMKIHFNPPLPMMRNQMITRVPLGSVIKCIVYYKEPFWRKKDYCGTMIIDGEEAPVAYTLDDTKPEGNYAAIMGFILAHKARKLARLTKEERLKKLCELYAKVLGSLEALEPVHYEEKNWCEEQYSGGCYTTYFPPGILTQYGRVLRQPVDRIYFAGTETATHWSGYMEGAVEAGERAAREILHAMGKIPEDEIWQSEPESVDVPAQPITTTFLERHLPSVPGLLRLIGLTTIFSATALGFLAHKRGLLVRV
Description: Inhibition of recombinant MAO-B (unknown origin) at 20 uM preincubated for 30 mins followed substrate addition by Amplex Red reagent based fluorescence analysis relative to control. A digest of the protocol: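 Recombinant MAO enzyme preincubated with compound 30 min at 37 °C; substrate, HRP and Amplex Red working solution then added; H2O2 formation read at 37 °C by fluorescence, ex 545/em 590 nm. Screening at 20 μM as % inhibition versus control; IC50 only for compounds above 50% inhibition at 20 μM; triplicate (n = 3).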

The target in series [5] is T2, Amine oxidase [flavin-containing] B. Description: Reversible inhibition of MAO-B (unknown origin) assessed as residual activity at 1 times IC50 incubated for 30 mins by dilution method relative to control. The settings on record: 0.5 h.
Series [6] deals with T1, Acetylcholinesterase. The experiment in a line: Reversible inhibition of AChE (unknown origin) assessed as residual activity at 10 times IC50 incubated for 30 mins by dilution method relative to control. In a few lines:
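Samples then diluted 100-fold with substrate, giving final inhibitor levels of 0.1× and 1× IC50. Recovered activity measured relative to control; triplicate.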

Series [7] relates to SH-SY5Y. Description: Cytotoxicity against human SH-SY5Y cells assessed as reduction in cell viability at 1 to 25 uM by MTT assay. The format is functional, cell-based. The following applies: dose 1-25 µM. A digest of the protocol: as §1
In series [8] the test system is SH-SY5Y. Description: Neuroprotective activity against 6-OHDA-induced cytotoxicity in human SH-SY5Y cells assessed as cell viability at 1 uM incubated for 24 hrs followed by exposure to 6-OHDA by MTT assay relative to control. The format is functional. The following applies: read-out: Activity. In a few lines:
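SH-SY5Y cells treated with compound (1, 5, 25 μM) and challenged with 6-OHDA; cultured 24 h at 37 °C under humidified 5% CO2. Viability measured by MTT as formazan absorbance at 594 nm and expressed relative to control.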

The test system of series [9] is SH-SY5Y. Description: Inhibition of ROS production in human SH-SY5Y cells assessed as intracellular ROS level at 5 uM incubated for 24 hrs by DCF-DA staining based fluorescence analysis relative to control. It is filed as functional. In a few lines: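 Cultured SH-SY5Y cells exposed to compound (1, 5, 25 μM) for 24 h; intracellular ROS detected with DCF-DA, which is converted to fluorescent 2,7-DCF, read at ex 478/em 518 nm. Inhibition is expressed relative to control. Mean ± SD of triplicate or more independent experiments.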

The target in series [10] is T2, Amine oxidase [flavin-containing] B. Description: Reversible inhibition of MAO-B (unknown origin) assessed as residual activity at 0.1 times IC50 incubated for 30 mins by dilution method relative to control. The following applies: 0.5 h.
For series [11], the target named is Amyloid-beta precursor protein (Homo sapiens) (UniProt P05067). The experiment in a line: Inhibition of self-induced amyloid beta (1 to 42 residues) (unknown origin) aggregation at 20 uM incubated at 48 hrs by fluorimetry-based thioflavin T assay. In a few lines: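 Aβ1-42 pretreated with HFIP (1 mg mL−1) and dried, then incubated with compound (20 μM) at 37 °C for 24 h; an aliquot transferred and incubated further to 48 h. Glycine–NaOH buffer pH 8.0 with 5 μM ThT added; fluorescence read at 440–485 nm. % inhibition calculated against the Aβ-only control taken as 0%.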
Sequence of Amyloid-beta precursor protein (Homo sapiens) (P05067 whole entry, the tested form may be a part): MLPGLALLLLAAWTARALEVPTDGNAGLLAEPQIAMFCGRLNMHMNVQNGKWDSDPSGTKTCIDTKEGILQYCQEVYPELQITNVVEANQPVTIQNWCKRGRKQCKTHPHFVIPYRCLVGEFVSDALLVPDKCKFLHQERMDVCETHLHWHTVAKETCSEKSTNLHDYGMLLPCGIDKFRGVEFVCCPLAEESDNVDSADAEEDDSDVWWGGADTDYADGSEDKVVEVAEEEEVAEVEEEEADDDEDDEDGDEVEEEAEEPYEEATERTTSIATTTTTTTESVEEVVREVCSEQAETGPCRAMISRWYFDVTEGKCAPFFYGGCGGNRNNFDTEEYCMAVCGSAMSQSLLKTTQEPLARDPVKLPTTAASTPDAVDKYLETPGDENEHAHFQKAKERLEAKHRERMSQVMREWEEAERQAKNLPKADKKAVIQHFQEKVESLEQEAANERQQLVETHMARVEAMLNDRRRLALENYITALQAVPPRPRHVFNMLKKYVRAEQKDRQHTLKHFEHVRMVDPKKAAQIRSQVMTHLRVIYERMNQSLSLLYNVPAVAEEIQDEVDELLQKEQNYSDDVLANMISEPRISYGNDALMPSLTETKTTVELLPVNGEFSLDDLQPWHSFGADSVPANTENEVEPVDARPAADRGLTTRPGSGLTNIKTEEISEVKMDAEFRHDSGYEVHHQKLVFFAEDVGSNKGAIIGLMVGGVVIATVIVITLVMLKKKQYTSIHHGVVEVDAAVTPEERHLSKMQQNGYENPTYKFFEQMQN

The target in series [12] is T2, Amine oxidase [flavin-containing] B. Description: Inhibition of recombinant MAO-B (unknown origin) preincubated for 30 mins followed substrate addition by Amplex Red reagent based fluorescence analysis.
For series [13], the target named is Amyloid-beta precursor protein (Homo sapiens) (UniProt P05067). Description: Inhibition of self-induced amyloid beta (1 to 42 residues) (unknown origin) aggregation assessed as reduction in plaques formation measured after 72 hrs by FE-SEM analysis. A digest of the protocol:
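HFIP-pretreated Aβ1-42 incubated with or without inhibitor for 72 h; samples placed on carbon-coated copper grids, dried 1 h at 37 °C, imaged by FE-SEM. Glycine–NaOH buffer served as blank and Aβ alone as control.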

The source made the active and inactive calls. The rule behind the calls is not given here.

T1 sequence (P22303 whole entry): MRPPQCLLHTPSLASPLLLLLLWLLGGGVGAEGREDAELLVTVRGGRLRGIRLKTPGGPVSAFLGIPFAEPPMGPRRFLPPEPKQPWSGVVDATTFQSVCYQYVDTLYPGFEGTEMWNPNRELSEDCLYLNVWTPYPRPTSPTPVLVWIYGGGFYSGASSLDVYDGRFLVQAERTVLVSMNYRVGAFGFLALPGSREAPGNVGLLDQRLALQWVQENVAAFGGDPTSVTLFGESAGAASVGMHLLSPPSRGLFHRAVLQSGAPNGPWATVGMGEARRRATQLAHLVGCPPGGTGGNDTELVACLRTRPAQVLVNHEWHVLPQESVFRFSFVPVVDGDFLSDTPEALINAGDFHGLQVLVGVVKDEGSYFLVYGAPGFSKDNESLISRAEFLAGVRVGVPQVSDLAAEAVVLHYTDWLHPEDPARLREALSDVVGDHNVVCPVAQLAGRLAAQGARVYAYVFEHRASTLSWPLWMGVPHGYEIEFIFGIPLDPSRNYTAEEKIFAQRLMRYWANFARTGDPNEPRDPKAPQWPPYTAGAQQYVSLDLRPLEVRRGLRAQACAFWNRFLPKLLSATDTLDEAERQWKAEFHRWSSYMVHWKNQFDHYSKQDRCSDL

With `C#CCCCOc1ccc(-c2cc(=O)c3ccccc3o2)cc1CN1CCCCC1`, the inhibition entry in series [1] and in series [13] was “Active” throughout. In series [2], the viability at 5 µM was determined as 97.4%. The inhibition in [3] was determined as 87.9%; in [11], 32.2%. The inhibition at 20 µM in [4] stood at 61.2%. Also, the Activity in [5] is 50.3%; in [6], 28.9%; in series [7], “Not toxic”; in series [10], 71.4%. In [8], the viability at 1 µM turned out to be 55.1%. In addition, the inhibition at 5 µM in series [9] was 44.9%. The IC50 in [12] was 12.3 µM.
